Test results as given in ChEMBL document CHEMBL4152184, “NB 06: From a simple lysosomotropic aSMase inhibitor to tools for elucidating the role of lysosomes in signaling apoptosis and LPS-induced inflammation” (Eur J Med Chem, 2018).
Activity calls are given as the source filed them. No cut-off for these calls is given here.

Experiments:
[1] = biological target: T1, Acid ceramidase (Homo sapiens) (UniProt Q13510); assay: Inhibition of mmLDL-stimulated acid ceramidase in human PBMC assessed as ratio of C16-ceramide/lipid phosphate level at 10 uM preincubated for 30 mins followed by mmLDL stimulation measured after 4 hrs by HPLC method (reference value: 0.49); type: cell-based
T1 sequence (whole entry): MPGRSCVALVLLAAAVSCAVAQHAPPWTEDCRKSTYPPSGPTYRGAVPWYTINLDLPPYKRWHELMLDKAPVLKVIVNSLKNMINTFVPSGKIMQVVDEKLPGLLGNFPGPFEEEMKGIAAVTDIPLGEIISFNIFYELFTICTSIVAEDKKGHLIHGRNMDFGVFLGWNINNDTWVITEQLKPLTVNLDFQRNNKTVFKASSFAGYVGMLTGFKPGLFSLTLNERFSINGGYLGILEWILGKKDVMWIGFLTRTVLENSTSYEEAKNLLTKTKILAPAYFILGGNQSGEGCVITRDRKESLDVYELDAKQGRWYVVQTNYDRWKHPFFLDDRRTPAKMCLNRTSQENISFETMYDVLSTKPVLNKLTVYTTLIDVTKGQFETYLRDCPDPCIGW
Method in brief: (§1)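 Human macrophages from primary culture were preincubated 30 min with 10 µM compound. They were then stimulated 4 h with mmLDL (54 µg/mL), TNFalpha (3 ng/mL) or exogenous C6-ceramide (10 µM), or left unstimulated. Individual ceramide species (C16 and C24:1) were quantified in the cell lipid extracts.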

[2] = biological target: T2, Sphingomyelin phosphodiesterase (Homo sapiens, UniProt P17405); assay: Inhibition of mmLDL-stimulated acid sphingomyelinase in human PBMC lysates using BODIPY FL C5-sphingomyelin as substrate preincubated for 30 mins followed by mmLDL stimulation measured after 2 hrs by HPLC method
T2 sequence (P17405 whole entry): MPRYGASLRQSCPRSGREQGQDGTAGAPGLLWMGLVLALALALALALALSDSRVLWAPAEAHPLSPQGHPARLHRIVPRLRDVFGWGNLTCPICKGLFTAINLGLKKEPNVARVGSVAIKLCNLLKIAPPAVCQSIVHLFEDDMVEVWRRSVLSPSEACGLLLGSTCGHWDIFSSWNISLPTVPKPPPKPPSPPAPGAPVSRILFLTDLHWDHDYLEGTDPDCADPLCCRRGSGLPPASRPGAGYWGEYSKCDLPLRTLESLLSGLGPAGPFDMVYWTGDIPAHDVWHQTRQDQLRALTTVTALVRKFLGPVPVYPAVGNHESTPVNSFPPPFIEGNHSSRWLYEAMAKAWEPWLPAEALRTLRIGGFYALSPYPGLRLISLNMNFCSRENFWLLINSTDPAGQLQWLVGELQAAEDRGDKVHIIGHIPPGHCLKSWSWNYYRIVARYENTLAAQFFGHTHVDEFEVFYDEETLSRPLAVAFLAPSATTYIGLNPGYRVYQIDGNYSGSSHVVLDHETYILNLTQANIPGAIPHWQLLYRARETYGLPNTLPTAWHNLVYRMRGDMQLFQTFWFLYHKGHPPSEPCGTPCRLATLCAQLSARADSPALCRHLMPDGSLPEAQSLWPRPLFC

MONO-MAC-6 [3] = assay: Upregulation of PTGS2 mRNA expression level in LPS-stimulated human MONO-MAC-6 cells at 5 uM preincubated for 30 mins followed by LPS stimulation measured after 2 hrs by oligonucleotide array hybridization assay (reference value: 1.97); type: functional
MONO-MAC-6 [4] = assay: Downregulation of IL-6 mRNA expression level in LPS-stimulated human MONO-MAC-6 cells at 5 uM preincubated for 30 mins followed by LPS stimulation measured after 6 hrs by qRT-PCR method (reference value: 5.09); type: functional
PBMC = assay: Inhibition of mmLDL-stimulated apoptosis in human PBMC assessed as apoptotic cells at 2 uM preincubated for 30 mins followed by mmLDL stimulation measured after 4 hrs by YO-PRO-1/Hoechst 33342 staining based assay (reference value: 100%); type: functional; parameters: scale not given: the % may be the effect or the level left
Method in brief: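 PBMC pre-incubated 30 min with 2 μM compound, then stimulated with mmLDL (27 μg/mL; line 5) or TNFalpha (3 ng/mL; line 1) for 4 h. Apoptotic cells stained with YO-PRO-1 and all cells with Hoechst 33342. Each plate had control, stimulus, compound alone and compound plus stimulus; n = 3. Values are on a 0% (untreated control, corrected for spontaneous apoptosis) to 100% (stimulus alone) scale; means ± SE.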

MONO-MAC-6 [5] = assay: Downregulation of IL-6 mRNA expression level in human MONO-MAC-6 cells at 5 uM incubated for 30 mins measured after 6 hrs by qRT-PCR method relative to control; type: functional
MONO-MAC-6 [6] = assay: Upregulation of PTGS2 mRNA expression level in human MONO-MAC-6 cells at 5 uM incubated for 30 mins measured after 4 hrs by oligonucleotide array hybridization assay relative to control; type: functional
[7] = biological target: T3, Sphingomyelin phosphodiesterase (Homo sapiens) (UniProt P17405); assay: Inhibition of mmLDL-stimulated acid sphingomyelinase in human PBMC lysates at 100 uM preincubated for 30 mins followed by mmLDL stimulation measured after 4 hrs by YO-PRO-1/Hoechst 33342 staining based assay
T3 sequence (whole entry): T2 sequence (P17405 whole entry)

MONO-MAC-6 [8] = assay: Downregulation of IL23A mRNA expression level in human MONO-MAC-6 cells at 5 uM incubated for 30 mins measured after 2 hrs by qRT-PCR method relative to control; type: functional
MONO-MAC-6 [9] = assay: Downregulation of PTGS2 mRNA expression level in LPS-stimulated human MONO-MAC-6 cells at 5 uM preincubated for 30 mins followed by LPS stimulation measured after 6 hrs by oligonucleotide array hybridization assay (reference value: 3.58); type: functional
Method in brief: (§2)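 Total RNA was isolated, transcribed and labeled with DY-647 dye, then co-hybridized with DY-548-labeled cDNA from untreated cells on an inflammation oligonucleotide chip (780 gene probes). Differential expression >1.5 was taken as significant.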

MONO-MAC-6 [10] = assay: Upregulation of PTGS2 mRNA expression level in human MONO-MAC-6 cells at 5 uM incubated for 30 mins measured after 2 hrs by oligonucleotide array hybridization assay relative to control; type: functional
MONO-MAC-6 [11] = assay: Downregulation of PTX3 mRNA expression level in LPS-stimulated human MONO-MAC-6 cells at 5 uM preincubated for 30 mins followed by LPS stimulation measured after 6 hrs by oligonucleotide array hybridization assay (reference value: 3.18); type: functional; method in brief: as §2
MONO-MAC-6 [12] = assay: Upregulation of CCL4 mRNA expression level in human MONO-MAC-6 cells at 5 uM incubated for 30 mins measured after 1 hr by oligonucleotide array hybridization assay relative to control; type: functional
MONO-MAC-6 [13] = assay: Upregulation of IL23A mRNA expression level in LPS-stimulated human MONO-MAC-6 cells at 5 uM preincubated for 30 mins followed by LPS stimulation measured after 1 hr by qRT-PCR method (reference value: 1.10); type: functional
[14] = biological target: T1, Acid ceramidase (Homo sapiens); assay: Inhibition of TNFalpha-stimulated acid ceramidase in human PBMC assessed as ratio of C16-ceramide/lipid phosphate level at 10 uM preincubated for 30 mins followed by TNFalpha stimulation measured after 4 hrs by HPLC method (reference value: 0.49); type: cell-based; method in brief: as §1

COc1ccc(CCN(C)CCCn2c3ccccc3c3ccccc32)cc1
Ratio [1]: 0.24
IC50 [2]: 13 to 17 µM
fold change (FC) (MONO-MAC-6 [3]): 3.66
fold change (FC) (MONO-MAC-6 [4]): 1.1
Activity (PBMC): 33 - 49%
fold change (FC) (MONO-MAC-6 [5]): 46.64
fold change (FC) (MONO-MAC-6 [6]): 1.17
inhibition [7]: Active
fold change (FC) (MONO-MAC-6 [8]): 1.24
fold change (FC) (MONO-MAC-6 [9]): 1.06
fold change (FC) (MONO-MAC-6 [10]): 2.08
fold change (FC) (MONO-MAC-6 [11]): 1.05
fold change (FC) (MONO-MAC-6 [12]): 1.22
fold change (FC) (MONO-MAC-6 [13]): 1.03
Ratio [14]: 0.16
